From PubChem BioAssay
PTEN del growth – PTEN-deleted cell growth suppression; HCT116 PTEN-null viability, CellTiter-Glo, 60 h; active compounds read low; viability, % at 10 µM; 1.2% of 140,000 active; AID 827;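 active = viability at or below a set limit, 4 SD under the median of all tested compounds, cut at about 3.7% in these data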;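 also: PTEN knockout HCT116 line with beta catenin targeted HCT116 as companion control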
Autophagy HCS – alters autophagy in cells; MEF GFP-LC3 puncta imaging; test concentration mostly 10 µM; calls only at 10 µM (by protocol); 0.98% of 190,000 active; AID 463193;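 active = percentage of spot-positive cells more than 3 SD above its plate mean, without a fluorescence outlier flag or 80% toxicity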;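 also: spot-positive cell cutoff set from DMSO-treated cells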
Lmaj promast – reduces viability of Leishmania major promastigotes; inhibition, % at 10 µM; AID 1063; resazurin fluorescence viability; 9% of 200,000 active; in the data active = inhibition above about 50%;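 also: promastigotes grown with compound for 44 hours at 28 °C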
HCT116 bCat-KO – beta-catenin-lacking colon tumor cell growth suppression; 1.5% of 140,000 active; HCT116 beta-catenin knockout viability, CellTiter-Glo, 60 h; active compounds read low; viability, % at 10 µM;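 active = viability at or under a set limit, the compound median less 4 SD, cut at about 6% in these data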;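 also: 0% = Hyamine 1622 control at 20 µM and 100% = untreated cell control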
Dynein cargo inh – blocks dynein driven cargo transport along microtubules; 3617.4 mouse cells, GR-EGFP nuclear translocation imaging; test concentration mostly 20 µM; stimulated with dexamethasone, 1 µM; active compounds read low; 0.47% of 220,000 active; z-score, hits read low; AID 1381;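 active = plate z-score of nuclear minus cytoplasmic receptor signal below a set negative limit, without overly bright fluorescence or cell loss, cut at about -3.5 in these data, passing the limit was not always enough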;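 also: z-score of nuclear minus cytoplasmic ring GR-EGFP intensity difference per well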
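Also added – dexamethasone, 1.0 µM final · Buffer or medium – tet-free, stripped-serum medium · Schedule – induction 48 h, compound 1 h, agonist 30 min · Detection – formaldehyde fixation, Hoechst nuclear stain, 10x automated fluorescence imaging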
* = called active by the depositor; i = inactive; / = not tested or not shown; + = active, no number. Most compounds without a hit are left out; they make up all but 9.2% or so of the library.

SMILES	PTEN del growth	Autophagy HCS	Lmaj promast	HCT116 bCat-KO	Dynein cargo inh
O=C(Nc1nc2c(s1)CCCC2)c1cccnc1	100.6	i	-5.8	92.2	-0.539
CCCCNC(=O)CSc1nc2ccsc2c(=O)n1CCCC(=O)NCCc1ccc(S(N)(=O)=O)cc1	/	i	4.7	/	-0.395
O=C(c1cccs1)N1CCN(Cc2ccccc2[N+](=O)[O-])CC1	92.3	i	76.5*	83.7	0.134
COc1cccc(CN(C)CC(=O)Nc2cccc(S(N)(=O)=O)c2)c1OC	89.4	i	87.9*	88.0	2.73
Fc1cccc(-c2cc3nc4c(c(N5CCN(c6cnccn6)CC5)n3n2)CCCC4)c1	/	i	-0.5	/	-0.207
COc1ccc(/C=N/c2oc(C)c(C)c2C#N)c(OC)c1	/	+	8.2	/	1.15
O=C(COc1ccccc1)NCC(=O)N/N=C/c1cc(Br)ccc1OCc1ccccc1	62.7	i	9.5	61.0	1.38
CCOc1ccccc1-n1c(SCC(=O)NC(C)CC)nnc1-c1ccoc1C (stereo not given)	81.9	i	-1.7	86.7	3.05
CCCC1(c2ccccc2)NC(=O)N(CC(=O)Nc2cc(S(=O)(=O)N3CCOCC3)ccc2Cl)C1=O (stereo not given)	/	i	-1.2	/	-0.643
COC(=O)[C@@]1(Cc2ccc(F)cc2)[C@H]2c3cc(C(=O)N4CCCC4)n(Cc4ccc(C(F)(F)F)nc4)c3C[C@H]2CN1C(=O)c1ccccc1	41.3	i	87.3*	35.7	-0.629
Cc1ccc(COc2ccccc2C(=S)N2CCCC2)cc1	/	i	75.7*	/	0.983
COc1ccc(-c2onc(C)c2-c2cnn(-c3ccccc3)c2)c(O)c1C	/	i	84.5*	/	1.44
N#CCSc1nnc(-c2sc3ccccc3c2Cl)o1	81.7	+	-7.6	76.5	-0.127
Cc1nc2ccccc2n1C1CC(=O)N(Cc2ccccc2)C1=O (stereo not given)	92.3	i	-1.9	95.5	-0.326
CC[n+]1c(/C=C/N(C)c2ccccc2)oc2ccccc21	12.6	i	100.0*	12.4	-0.805
CCCCCCC(=O)Nc1nc(C)c(-c2csc(Nc3ccccc3OC)n2)s1	74.5	i	55.2*	83.5	0.073
COc1ccc(/C=C/C(=O)C2CC2)cc1COc1cccc(C)c1C	/	/	/	/	0.611
Cc1cccc(N(CC(=O)N/N=C/c2ccc(OCC(=O)NCc3ccco3)cc2)S(C)(=O)=O)c1C	94.7	i	-10.9	102.7	1.46
Cc1ccc(-c2cc(C(F)F)n3ncc(C(=O)NN4CCCCC4)c3n2)cc1	/	i	4.2	/	0.238
O=C(C[n+]1cn(C(F)F)c2ccccc21)c1ccc(OC(F)F)cc1	/	i	-4.7	/	-0.406
O=C(/C=N/NC(=O)c1ccccc1Br)c1ccccc1	/	i	0.7	/	-0.919
CC(C)c1ccc(/C=N/NC(=O)c2nnn(-c3nonc3N)c2CSC2=NCCS2)cc1	33.6	i	97.4*	46.1	-0.855
O=C(OC(C(=O)NC1CCCC1)c1cccnc1)C1=Cc2ccccc2OC1 (stereo not given)	100.4	i	93.5*	96.3	-1.33
C/C(N)=C(/C#N)C(=O)CSc1nc2ccccc2c(=O)n1CCCOC(C)C	103.8	i	89.7*	97.0	-0.49
Cc1nn(Cc2ccccc2)c2sc(C(=O)N3CCN(Cc4ccc5c(c4)OCO5)CC3)cc12	80.3	i	74.9*	88.8	0.119
SMILES	PTEN del growth	Autophagy HCS	Lmaj promast	HCT116 bCat-KO	Dynein cargo inh
S=c1[nH]nc(-c2ccccn2)n1/N=C/c1ccc(Cl)cc1	/	/	/	/	-0.811
O=C(CCSCc1ccccc1Cl)NC1CCCC1	88.1	i	-3.4	87.5	1.38
CC(C)CC(=O)NC(Nc1ccccc1F)C(Cl)(Cl)Cl (stereo not given)	82.0	i	63.0*	88.1	0.0116
Cc1csc(NC(=O)c2nc3nc(C)cc(C)n3n2)n1	96.9	i	77.1*	105.9	-0.631
Nc1nc(SCC(=O)Nc2ccccc2)nc2nc3c(cc12)CCCC3	84.1	i	66.0*	74.0	0.258
CC(OC(=O)C1=Cc2ccccc2OC1)C(=O)NC1CCCC1 (stereo not given)	87.8	i	-1.9	81.9	-1.29
O=c1cc(-c2ccccc2)oc2ccc(O)cc12	/	/	/	/	0.977
O=S(=O)(Nc1ccc2c(c1)nc1n2CCN(Cc2ccccc2)C1)c1ccc(F)cc1	90.0	i	100.3*	97.2	-2.43
C/C(=N\NC(=O)CN(c1ccccc1)S(=O)(=O)c1ccccc1[N+](=O)[O-])C(C)(C)C	93.4	i	89.8*	85.6	0.0311
CCCCCC(=O)NC(=S)Nc1ccc(Cl)cn1	97.8	i	38.8	104.8	-0.342
CC1CCN(Cc2ccc(-c3nnn(CC(=O)Nc4ccccc4Cl)n3)cc2)CC1	/	i	64.3*	/	-0.297
CCOC(=O)Cc1csc(NC(=S)NC(=O)c2ccc(Cl)cc2)n1	95.2	i	-9.2	101.3	1.44
CCCN(CCC)C(=O)/C=C/c1cccc([N+](=O)[O-])c1	/	/	/	/	1.21
CCC(=O)NC(=S)Nc1ccc(N2CCN(C(=O)c3ccc(Cl)cc3)CC2)cc1	/	i	12.8	/	0.248
CCC(=O)N(Cc1c(C)nn(-c2ccccc2)c1Cl)c1ccc(Cl)cc1	58.9	i	64.7*	62.7	-0.283
O=C(NCc1ccccn1)C1C2C=CC(C2)C1C(=O)Nc1ccc(F)cc1 (stereo not given)	100.6	i	75.5*	83.7	-0.523
CCN(CC)c1ccc(NC(=O)COc2ccccc2C)cc1S(=O)(=O)Nc1ccccc1OC	82.6	i	42.2	86.6	0.325
COc1cc(OC)c(S(=O)(=O)NC(C)C)cc1C(=O)O	/	/	/	/	1.11
CCCCNC(=O)c1onc(CCl)c1C(=O)OC	82.3	i	100.6*	78.9	-0.834
CCCC(C(=O)NC(C)(C)C)N(C(=O)c1snc(C(N)=O)c1N)c1ccc2c(c1)OCCO2 (stereo not given)	/	i	52.3*	/	0.562
Nc1c(C(=O)NCCc2ccccc2)sc2nc(N3CCOCC3)c3c(c12)CCCC3	/	i	15.4	/	2.34
CN1CCN(CCCNC(=O)c2ccc(Cn3c(=S)[nH]c4ccc(Br)cc4c3=O)cc2)CC1	/	i	-7.5	/	0.684
CSc1ncccc1C(=O)Nc1nc2ccc(S(C)(=O)=O)cc2s1	/	i	5.2	/	-0.535
CCOC(=O)c1c2ccc(OCC(=O)N/N=C/c3ccccc3C(F)(F)F)cc2n2ccccc12	1.9*	i	4.5	1.5*	-0.619
COC(=O)CCn1c(C)cc(C(=O)COc2ccccc2C(N)=O)c1C	/	i	-7.3	/	-0.902
O=C(NC(=S)Nc1ccc(N2CCCC2)cc1)c1ccccc1[N+](=O)[O-]	92.7	i	54.1*	98.0	-0.164
O=C(NCCCN1CCOCC1)c1ccc(CSCc2cccc(Cl)c2)o1	/	i	71.0*	/	1.11
O=C(c1nc(-c2ccccc2)n(-c2ccccc2)n1)N1CCN(S(=O)(=O)c2ccccc2)CC1	63.2	i	57.7*	68.1	1.7
